Tests used:
Alcohol dehydrogenase [1] = molecular target: T1, Alcohol dehydrogenase (Equus caballus, UniProt P00327+P00328); experiment: In vitro inhibitory activity against horse liver Alcohol dehydrogenase
[2] = molecular target: Glutamate dehydrogenase 1, mitochondrial (Bos taurus, UniProt P00366); experiment: In vitro inhibitory activity against bovine liver glutamate dehydrogenase (GDH)
Alcohol dehydrogenase [3] = molecular target: T1, Alcohol dehydrogenase; experiment: In vitro inhibitory activity against horse liver Alcohol dehydrogenase (ADH)
[4] = molecular target: L-lactate dehydrogenase B chain (Sus scrofa, UniProt P00336); experiment: In vitro inhibitory activity against pig heart lactate dehydrogenase (LDH)
Outline: (§1)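 Pig heart enzymes (cytoplasmic MDH or LDH, from ammonium sulfate suspension) assayed in 0.05 M Tris HCl pH 9.0, with NAD as substrate; rates from NADH appearance by A340 (ε 6.22 mM⁻¹cm⁻¹) or fluorescence calibrated against NADH standards. Run at least in duplicate; kinetic constants from Lineweaver-Burk plots by linear regression.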

[5] = molecular target: T2, Malate dehydrogenase, cytoplasmic (Sus scrofa, UniProt P11708); experiment: In vitro inhibitory activity against pig heart cytoplasmic malate dehydrogenase (MDH); outline: as §1
T2 sequence (P11708 whole entry): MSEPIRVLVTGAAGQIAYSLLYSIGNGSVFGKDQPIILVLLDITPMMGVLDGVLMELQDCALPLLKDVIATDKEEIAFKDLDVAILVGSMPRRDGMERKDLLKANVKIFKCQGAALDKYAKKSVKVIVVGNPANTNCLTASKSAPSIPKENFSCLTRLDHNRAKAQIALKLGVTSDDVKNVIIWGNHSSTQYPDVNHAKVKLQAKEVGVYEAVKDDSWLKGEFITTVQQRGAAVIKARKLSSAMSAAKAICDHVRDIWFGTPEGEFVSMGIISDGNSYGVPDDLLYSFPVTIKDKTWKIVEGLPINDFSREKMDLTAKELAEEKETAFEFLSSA

Alcohol dehydrogenase [6] = molecular target: T1, Alcohol dehydrogenase; experiment: Dissociation constant from Alcohol dehydrogenase; format: protein assay

Glutamate dehydrogenase 1, mitochondrial, sequence (P00366 whole entry): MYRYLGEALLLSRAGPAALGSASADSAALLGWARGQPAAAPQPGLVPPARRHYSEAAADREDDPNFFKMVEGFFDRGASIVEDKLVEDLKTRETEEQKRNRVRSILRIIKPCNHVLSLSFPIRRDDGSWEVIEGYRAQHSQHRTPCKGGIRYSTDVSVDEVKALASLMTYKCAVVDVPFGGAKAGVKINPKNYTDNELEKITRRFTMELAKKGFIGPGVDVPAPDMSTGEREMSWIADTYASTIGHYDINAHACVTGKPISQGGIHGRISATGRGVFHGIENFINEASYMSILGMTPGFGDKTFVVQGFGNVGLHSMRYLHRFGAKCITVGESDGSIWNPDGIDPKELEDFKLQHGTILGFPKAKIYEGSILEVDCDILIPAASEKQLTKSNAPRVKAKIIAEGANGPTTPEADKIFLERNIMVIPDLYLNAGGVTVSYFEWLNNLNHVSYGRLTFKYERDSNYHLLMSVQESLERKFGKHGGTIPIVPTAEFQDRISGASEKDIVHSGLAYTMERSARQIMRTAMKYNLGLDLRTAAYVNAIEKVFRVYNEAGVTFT
L-lactate dehydrogenase B chain, sequence (P00336 whole entry): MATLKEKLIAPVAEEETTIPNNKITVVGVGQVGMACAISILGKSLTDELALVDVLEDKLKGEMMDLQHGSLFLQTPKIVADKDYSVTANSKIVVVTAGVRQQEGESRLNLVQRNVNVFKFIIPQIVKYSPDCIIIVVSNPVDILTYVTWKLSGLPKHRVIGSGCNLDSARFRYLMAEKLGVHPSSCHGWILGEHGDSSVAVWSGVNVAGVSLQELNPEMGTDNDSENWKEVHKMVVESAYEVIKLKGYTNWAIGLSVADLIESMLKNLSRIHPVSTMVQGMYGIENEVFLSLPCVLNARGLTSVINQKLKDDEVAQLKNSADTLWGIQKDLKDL

Compound | Ki (Alcohol dehydrogenase [1]) [µM] | Ki [2] [µM] | Ki (Alcohol dehydrogenase [3]) [µM] | Ki [4] [µM] | Ki [5] [µM] | Kd (Alcohol dehydrogenase [6]) [µM]
NC(=O)c1csc([C@@H]2O[C@H](COP(=O)(O)O)[C@@H](O)[C@H]2O)n1 | 105 | 65.2 | – | – | – | –
NC(=O)c1csc([C@H]2O[C@@H](COP(=O)(O)OP(=O)(O)OC[C@H]3O[C@@H](n4cnc5c(N)ncnc54)[C@H](O)[C@@H]3O)[C@H](O)[C@@H]2O)n1 | – | 4.5 | 26.5 | 25.2 | 36.3 | 27
NC(=O)c1ccc[n+]([C@@H]2O[C@H](COP(=O)([O-])O)[C@@H](O)[C@H]2O)c1 [BETANMN] | > 10000 | > 10000 | – | – | – | –
NC(=O)c1csc([C@@H]2O[C@H](CO)[C@@H](O)[C@H]2O)n1 [TIAZOFURIN] | > 10000 | > 10000 | – | – | – | –
